# Assay results taken from ChEMBL document CHEMBL1132233, “6-Anilinouracil-based inhibitors of Bacillus subtilis DNA polymerase III: antipolymerase and antimicrobial structure-activity relationships based on substitution at uracil N3” (J Med Chem, 1999).
# Key:
# [1] = Compound was tested for inhibitory activity against DNA pol III of Bacillus subtilis
# In short: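 Homogeneous recombinant B. subtilis DNA pol III was assayed on activated calf thymus DNA. Apparent Ki was determined with a truncated assay lacking the competitor dGTP. Values are the average of three independent experiments.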
# [2] = system: Bacillus subtilis; test: Minimum inhibitory concentration against Bacillus subtilis; type: functional
# In short: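 Test organism was penicillin-sensitive B. subtilis strain BD54. A log-phase culture was diluted to 10^4 cells/mL in Luria broth. Inhibitors in DMSO were added at 0–100 µM, with final DMSO at 1%. Cultures were incubated 24 h at 37 °C and growth was scored by eye. MIC is the lowest concentration with no apparent growth, averaged over three independent experiments.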
# [3] = target: DNA polymerase III (Bacillus subtilis); test: Compound was tested for inhibitory activity against DNA polymerase III of Bacillus subtilis
Ki [1],MIC [2],Ki [3],Structure (SMILES)
310 nM,3 µM,–,CCn1c(=O)cc(Nc2ccc3c(c2)CCC3)[nH]c1=O
380 nM,3 µM,–,C=CCn1c(=O)cc(Nc2ccc3c(c2)CCC3)[nH]c1=O
1000 nM,30 µM,–,CCc1cc(Nc2cc(O)nc(O)n2)ccc1C
1200 nM,30 µM,–,Oc1cc(Nc2ccc3c(c2)CCC3)nc(O)n1
1340 nM,5 µM,–,Cn1c(=O)cc(Nc2ccc3c(c2)CCC3)[nH]c1=O
–,1.5 µM,120 nM,CCc1cc(Nc2cc(=O)n(CC)c(=O)[nH]2)ccc1C
730 nM,3 µM,–,CCc1cc(Nc2cc(=O)n(CCCO)c(=O)[nH]2)ccc1C
580 nM,3 µM,–,CCc1cc(Nc2cc(=O)n(CCOC)c(=O)[nH]2)ccc1C
210 nM,1.5 µM,–,C=CCn1c(=O)cc(Nc2ccc(C)c(CC)c2)[nH]c1=O
240 nM,> 100 µM,–,CCCCCCn1c(=O)cc(Nc2ccc3c(c2)CCC3)[nH]c1=O
–,11 µM,310 nM,CCCn1c(=O)cc(Nc2ccc3c(c2)CCC3)[nH]c1=O
–,3 µM,90 nM,CCCCn1c(=O)cc(Nc2ccc3c(c2)CCC3)[nH]c1=O
590 nM,3 µM,–,CCc1cc(Nc2cc(=O)n(CCO)c(=O)[nH]2)ccc1C
1000 nM,1.5 µM,–,CCc1cc(Nc2cc(=O)n(CCCOC)c(=O)[nH]2)ccc1C
